# Measured values as given in ChEMBL document CHEMBL3745617 (J Med Chem, 2015).
# pIC50: −log10 of the molar value. Active and inactive are the calls of the source. The rule behind the calls is not given here.
# Assays:
# [1] = molecular target: Tyrosine-protein kinase Blk (Homo sapiens) (UniProt P51451); experiment: Inhibition of BLK (unknown origin) expressed in BaF3 cells assessed as inhibition of cell proliferation after 72 hrs by CelltiterGlo assay; type: cell-based
# [2] = molecular target: Tyrosine-protein kinase Lck (Homo sapiens) (UniProt P06239); experiment: Inhibition of LCK (unknown origin) expressed in BaF3 cells assessed as inhibition of cell proliferation after 72 hrs by CelltiterGlo assay; type: cell-based
# [3] = molecular target: Proto-oncogene tyrosine-protein kinase receptor Ret (Homo sapiens) (UniProt P07949); experiment: Inhibition of RET (unknown origin) expressed in BaF3 cells assessed as inhibition of cell proliferation after 72 hrs by CelltiterGlo assay; type: cell-based
# [4] = molecular target: Hepatocyte growth factor receptor (Homo sapiens) (UniProt P08581); experiment: Inhibition of MET (unknown origin) expressed in BaF3 cells assessed as inhibition of cell proliferation after 72 hrs by CelltiterGlo assay; type: cell-based
# [5] = molecular target: Epidermal growth factor receptor (Homo sapiens) (UniProt P00533); experiment: Inhibition of EGFR (unknown origin) expressed in BaF3 cells assessed as inhibition of cell proliferation after 72 hrs by CelltiterGlo assay; type: cell-based
# [6] = molecular target: Tyrosine-protein kinase JAK1 (Homo sapiens) (UniProt P23458); experiment: Inhibition of JAK1 (unknown origin) expressed in BaF3 cells assessed as inhibition of cell proliferation after 72 hrs by CelltiterGlo assay; type: cell-based
# [7] = molecular target: Tyrosine-protein kinase JAK2 (Homo sapiens) (UniProt O60674); experiment: Inhibition of JAK2 (unknown origin) expressed in BaF3 cells assessed as inhibition of cell proliferation after 72 hrs by CelltiterGlo assay; type: cell-based
# [8] = molecular target: Cytoplasmic tyrosine-protein kinase BMX (Homo sapiens) (UniProt P51813); experiment: Inhibition of BMX (unknown origin) expressed in BaF3 cells assessed as inhibition of cell proliferation after 72 hrs by CelltiterGlo assay; type: cell-based
# [9] = molecular target: Tyrosine-protein kinase HCK (Homo sapiens) (UniProt P08631); experiment: Inhibition of HCK (unknown origin) expressed in BaF3 cells assessed as inhibition of cell proliferation after 72 hrs by CelltiterGlo assay; type: cell-based
# [10] = molecular target: Platelet-derived growth factor receptor beta (Homo sapiens) (UniProt P09619); experiment: Inhibition of PDGFRB (unknown origin) expressed in BaF3 cells assessed as inhibition of cell proliferation after 72 hrs by CelltiterGlo assay; type: cell-based
# [11] = Antiproliferative activity against human MOLM14 cells after 72 hrs by CelltiterGlo assay; type: functional; details: MOLM-14, 72 h
# [12] = Antiproliferative activity against human SU-DHL-2 cells after 72 hrs by CelltiterGlo assay; type: functional; details: SU-DHL-2, 72 h
# [13] = Antiproliferative activity against human U2932 cells after 72 hrs by CelltiterGlo assay; type: functional; details: U2932, 72 h
# [14] = Antiproliferative activity against human NAMALWA cells after 72 hrs by CelltiterGlo assay; type: functional; details: NAMALVA
# [15] = AUC(0 to infinity) in Sprague-Dawley rat at 10 mg/kg, po; type: ADME, organism-based; design: dose 10 mg/kg, route oral, time infinity; details: in vivo
# [16] = Mean residence time (0 to infinity) in Sprague-Dawley rat at 10 mg/kg, po; type: ADME, organism-based; details: in vivo
# MV4-11 [17] = experiment: Antitumor activity against human MV4-11 cells xenografted in nu/nu mouse assessed as tumor weight at 12.5 mg/kg/day administered via oral gavage measured after 22 days of treatment (reference value: 2.5 g); type: functional
# MV4-11 [18] = experiment: Antitumor activity against human MV4-11 cells xenografted in nu/nu mouse assessed as tumor weight at 25 mg/kg/day administered via oral gavage measured after 22 days of treatment (reference value: 2.5 g); type: functional
# MV4-11 [19] = experiment: Antitumor activity against human MV4-11 cells xenografted in nu/nu mouse assessed as tumor weight at 50 mg/kg/day administered via oral gavage measured after 22 days of treatment (reference value: 2.5 g); type: functional
# [20] = Cytotoxicity against mouse BAF3 cells assessed as cell proliferation after 72 hrs by CelltiterGlo assay; type: cell-based
# [21] = molecular target: Tyrosine-protein kinase Blk (Homo sapiens) (UniProt P51451); experiment: Inhibition of BLK (unknown origin) assessed as remaining activity at 1 uM relative to control
# Summary of the method: (§1)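 KinomeScan competitive binding panel of 468 kinases. Compound tested at a single 1 µM concentration. Read-out is percent of kinase activity remaining relative to a DMSO control.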
# [22] = molecular target: Tyrosine-protein kinase HCK (Homo sapiens) (UniProt P08631); experiment: Inhibition of HCK (unknown origin) assessed as remaining activity at 1 uM relative to control; summary of the method: as §1
# [23] = molecular target: Dual specificity mitogen-activated protein kinase kinase 5 (Homo sapiens) (UniProt Q13163); experiment: Inhibition of MEK5 (unknown origin) assessed as remaining activity at 1 uM relative to control
# Summary of the method: (§2)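 KinomeScan competition binding panel of 468 kinases, with the compound tested at 1 µM. Each kinase's result is reported as percent activity remaining relative to a DMSO control.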
# [24] = molecular target: Tyrosine-protein kinase Srms (Homo sapiens) (UniProt Q9H3Y6); experiment: Inhibition of SRMS (unknown origin) assessed as remaining activity at 1 uM relative to control; summary of the method: as §2
# [25] = molecular target: Tyrosine-protein kinase BTK (Homo sapiens, UniProt Q06187); experiment: Inhibition of BTK (unknown origin) by ADP-Glo assay
# [26] = molecular target: Mast/stem cell growth factor receptor Kit (Homo sapiens, UniProt P10721); experiment: Inhibition of c-KIT (unknown origin) by ADP-Glo assay
# Summary of the method: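 Biochemical activity assay in ADP-Glo format using purified c-KIT kinase protein. It was run to confirm the binding-panel findings.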
# [27] = Cell cycle arrest in human MOLM13 cells assessed as accumulation at G0/G1 phase at 0.03 to 1 uM after 12 hrs by flow cytometry; type: functional, cell-based; details: MOLM-13
# MV4-11 [28] = experiment: Induction of apoptosis in human MV4-11 cells assessed as cleaved caspase-3 level at 0.03 to 1 uM after 48 hrs by immunoblot analysis; type: functional, cell-based
# [29] = molecular target: Receptor-type tyrosine-protein kinase FLT3 (Homo sapiens) (UniProt P36888); details: MV4-11, 0.03 to 3 uM
# [30] = molecular target: Receptor-type tyrosine-protein kinase FLT3 (Homo sapiens) (UniProt P36888); details: BaF3
# [31] = test system: Receptor-type tyrosine-protein kinase FLT3 (Homo sapiens), P36888 [D835H]; details: BaF3
# [32] = molecular target: Receptor-type tyrosine-protein kinase FLT3 (Homo sapiens) (UniProt P36888); details: MV4-11, 0.03 to 3 uM; remark: listed apart in the source
# [33] = molecular target: Receptor-type tyrosine-protein kinase FLT3 (Homo sapiens) (UniProt P36888); details: MOLM-14, 0.03 to 3 uM
# [34] = molecular target: Receptor-type tyrosine-protein kinase FLT3 (Homo sapiens) (UniProt P36888); details: MV4-11, 0.03 to 3 uM; remark: listed apart in the source
# [35] = molecular target: Receptor-type tyrosine-protein kinase FLT3 (Homo sapiens) (UniProt P36888); details: MOLM-14, 0.03 to 3 uM; remark: listed apart in the source
# [36] = molecular target: Receptor-type tyrosine-protein kinase FLT3 (Homo sapiens) (UniProt P36888); details: MOLM-13, 0.03 to 3 uM
# Chain of Tyrosine-protein kinase HCK (Homo sapiens) (P08631 2-526 limits assumed): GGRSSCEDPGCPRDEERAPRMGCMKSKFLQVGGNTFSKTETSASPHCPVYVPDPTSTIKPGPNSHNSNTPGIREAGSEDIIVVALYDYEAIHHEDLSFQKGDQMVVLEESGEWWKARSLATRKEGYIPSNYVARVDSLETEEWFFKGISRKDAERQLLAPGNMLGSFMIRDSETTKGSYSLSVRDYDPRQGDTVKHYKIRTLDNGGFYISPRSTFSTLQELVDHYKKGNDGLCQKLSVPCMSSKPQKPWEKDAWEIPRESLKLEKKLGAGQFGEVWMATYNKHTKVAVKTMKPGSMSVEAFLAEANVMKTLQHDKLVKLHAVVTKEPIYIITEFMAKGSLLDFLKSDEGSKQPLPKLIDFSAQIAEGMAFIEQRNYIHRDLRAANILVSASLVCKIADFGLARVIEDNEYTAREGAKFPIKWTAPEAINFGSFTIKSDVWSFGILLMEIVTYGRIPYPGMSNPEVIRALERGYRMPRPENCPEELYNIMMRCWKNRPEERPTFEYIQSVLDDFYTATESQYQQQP
# Chain of Tyrosine-protein kinase Blk (Homo sapiens) (P51451 2-505 limits assumed): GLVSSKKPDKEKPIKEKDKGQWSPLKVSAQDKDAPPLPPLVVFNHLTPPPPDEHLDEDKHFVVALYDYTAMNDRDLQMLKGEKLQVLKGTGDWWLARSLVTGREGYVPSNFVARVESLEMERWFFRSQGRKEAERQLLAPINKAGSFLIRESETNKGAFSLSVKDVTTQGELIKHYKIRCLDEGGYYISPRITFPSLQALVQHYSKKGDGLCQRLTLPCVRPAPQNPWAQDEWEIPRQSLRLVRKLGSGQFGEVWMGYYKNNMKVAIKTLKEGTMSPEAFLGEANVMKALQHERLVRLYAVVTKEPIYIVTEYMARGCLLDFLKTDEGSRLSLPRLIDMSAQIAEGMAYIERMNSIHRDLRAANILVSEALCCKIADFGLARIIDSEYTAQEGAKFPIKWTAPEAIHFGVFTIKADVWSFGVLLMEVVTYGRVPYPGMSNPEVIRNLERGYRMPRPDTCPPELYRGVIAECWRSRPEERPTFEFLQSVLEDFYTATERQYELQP
# Chain of Platelet-derived growth factor receptor beta (Homo sapiens) (P09619 whole entry): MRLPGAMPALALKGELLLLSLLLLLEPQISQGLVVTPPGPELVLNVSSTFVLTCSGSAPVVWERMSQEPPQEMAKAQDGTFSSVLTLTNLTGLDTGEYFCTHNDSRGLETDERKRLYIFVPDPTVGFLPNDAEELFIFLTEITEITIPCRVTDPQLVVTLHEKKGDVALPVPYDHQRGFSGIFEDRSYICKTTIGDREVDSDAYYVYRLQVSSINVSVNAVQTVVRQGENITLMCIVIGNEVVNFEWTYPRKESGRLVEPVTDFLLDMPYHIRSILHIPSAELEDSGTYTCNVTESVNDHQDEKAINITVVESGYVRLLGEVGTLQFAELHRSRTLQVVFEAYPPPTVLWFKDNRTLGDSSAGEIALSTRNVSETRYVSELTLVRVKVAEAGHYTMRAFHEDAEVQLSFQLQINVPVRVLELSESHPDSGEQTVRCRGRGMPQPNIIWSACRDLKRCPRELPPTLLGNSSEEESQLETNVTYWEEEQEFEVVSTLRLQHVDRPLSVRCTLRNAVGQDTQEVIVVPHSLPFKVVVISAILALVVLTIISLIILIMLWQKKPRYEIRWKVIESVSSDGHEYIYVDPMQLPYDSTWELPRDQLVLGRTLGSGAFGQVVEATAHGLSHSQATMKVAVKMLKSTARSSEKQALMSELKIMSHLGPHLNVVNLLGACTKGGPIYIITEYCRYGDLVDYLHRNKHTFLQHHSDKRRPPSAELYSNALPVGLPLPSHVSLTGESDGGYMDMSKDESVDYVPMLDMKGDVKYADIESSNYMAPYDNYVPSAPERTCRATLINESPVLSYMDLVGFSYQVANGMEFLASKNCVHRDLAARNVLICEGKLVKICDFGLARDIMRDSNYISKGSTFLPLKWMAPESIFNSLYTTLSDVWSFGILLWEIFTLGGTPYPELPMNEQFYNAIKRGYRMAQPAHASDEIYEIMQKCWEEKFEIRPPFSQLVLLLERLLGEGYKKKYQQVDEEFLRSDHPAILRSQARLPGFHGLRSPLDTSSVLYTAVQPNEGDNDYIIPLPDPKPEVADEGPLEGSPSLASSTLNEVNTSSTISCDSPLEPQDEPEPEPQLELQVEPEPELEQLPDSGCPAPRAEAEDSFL
# Chain of Hepatocyte growth factor receptor (Homo sapiens) (P08581 whole entry): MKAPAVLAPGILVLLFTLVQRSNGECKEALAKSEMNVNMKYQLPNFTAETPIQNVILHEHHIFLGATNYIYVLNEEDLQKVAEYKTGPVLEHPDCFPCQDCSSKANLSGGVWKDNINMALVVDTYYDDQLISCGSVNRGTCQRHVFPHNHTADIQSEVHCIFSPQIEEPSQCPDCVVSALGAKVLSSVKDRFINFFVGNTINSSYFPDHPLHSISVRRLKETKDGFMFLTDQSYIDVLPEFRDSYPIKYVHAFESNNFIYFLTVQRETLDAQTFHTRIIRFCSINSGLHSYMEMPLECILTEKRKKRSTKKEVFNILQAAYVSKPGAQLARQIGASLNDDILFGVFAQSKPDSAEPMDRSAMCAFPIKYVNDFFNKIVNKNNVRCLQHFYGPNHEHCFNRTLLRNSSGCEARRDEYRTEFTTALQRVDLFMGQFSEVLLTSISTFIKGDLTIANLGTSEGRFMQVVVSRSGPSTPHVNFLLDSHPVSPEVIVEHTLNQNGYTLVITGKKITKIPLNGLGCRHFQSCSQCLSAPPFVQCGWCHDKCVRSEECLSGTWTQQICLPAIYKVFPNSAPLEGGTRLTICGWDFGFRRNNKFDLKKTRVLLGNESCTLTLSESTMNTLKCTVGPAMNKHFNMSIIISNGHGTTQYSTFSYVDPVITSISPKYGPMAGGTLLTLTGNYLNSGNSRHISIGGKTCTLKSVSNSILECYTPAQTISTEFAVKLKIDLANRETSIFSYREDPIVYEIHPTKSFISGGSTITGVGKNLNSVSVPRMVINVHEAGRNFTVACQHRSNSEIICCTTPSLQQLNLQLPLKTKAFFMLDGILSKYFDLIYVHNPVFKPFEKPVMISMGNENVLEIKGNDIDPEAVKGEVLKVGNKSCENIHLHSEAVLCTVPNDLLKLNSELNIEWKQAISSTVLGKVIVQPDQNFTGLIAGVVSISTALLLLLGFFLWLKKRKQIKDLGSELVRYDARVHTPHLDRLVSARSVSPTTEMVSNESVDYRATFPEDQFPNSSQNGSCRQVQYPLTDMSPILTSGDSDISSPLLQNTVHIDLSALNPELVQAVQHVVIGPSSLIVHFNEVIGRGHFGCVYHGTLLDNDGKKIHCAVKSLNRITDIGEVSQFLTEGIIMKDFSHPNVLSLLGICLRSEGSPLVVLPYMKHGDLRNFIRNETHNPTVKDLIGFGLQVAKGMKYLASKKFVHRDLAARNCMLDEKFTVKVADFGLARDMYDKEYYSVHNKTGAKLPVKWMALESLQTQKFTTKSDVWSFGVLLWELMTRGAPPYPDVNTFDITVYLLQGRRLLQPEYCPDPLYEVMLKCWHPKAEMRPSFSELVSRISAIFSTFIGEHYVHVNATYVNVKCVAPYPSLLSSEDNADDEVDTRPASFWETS
# Chain of Tyrosine-protein kinase JAK2 (Homo sapiens) (O60674 whole entry): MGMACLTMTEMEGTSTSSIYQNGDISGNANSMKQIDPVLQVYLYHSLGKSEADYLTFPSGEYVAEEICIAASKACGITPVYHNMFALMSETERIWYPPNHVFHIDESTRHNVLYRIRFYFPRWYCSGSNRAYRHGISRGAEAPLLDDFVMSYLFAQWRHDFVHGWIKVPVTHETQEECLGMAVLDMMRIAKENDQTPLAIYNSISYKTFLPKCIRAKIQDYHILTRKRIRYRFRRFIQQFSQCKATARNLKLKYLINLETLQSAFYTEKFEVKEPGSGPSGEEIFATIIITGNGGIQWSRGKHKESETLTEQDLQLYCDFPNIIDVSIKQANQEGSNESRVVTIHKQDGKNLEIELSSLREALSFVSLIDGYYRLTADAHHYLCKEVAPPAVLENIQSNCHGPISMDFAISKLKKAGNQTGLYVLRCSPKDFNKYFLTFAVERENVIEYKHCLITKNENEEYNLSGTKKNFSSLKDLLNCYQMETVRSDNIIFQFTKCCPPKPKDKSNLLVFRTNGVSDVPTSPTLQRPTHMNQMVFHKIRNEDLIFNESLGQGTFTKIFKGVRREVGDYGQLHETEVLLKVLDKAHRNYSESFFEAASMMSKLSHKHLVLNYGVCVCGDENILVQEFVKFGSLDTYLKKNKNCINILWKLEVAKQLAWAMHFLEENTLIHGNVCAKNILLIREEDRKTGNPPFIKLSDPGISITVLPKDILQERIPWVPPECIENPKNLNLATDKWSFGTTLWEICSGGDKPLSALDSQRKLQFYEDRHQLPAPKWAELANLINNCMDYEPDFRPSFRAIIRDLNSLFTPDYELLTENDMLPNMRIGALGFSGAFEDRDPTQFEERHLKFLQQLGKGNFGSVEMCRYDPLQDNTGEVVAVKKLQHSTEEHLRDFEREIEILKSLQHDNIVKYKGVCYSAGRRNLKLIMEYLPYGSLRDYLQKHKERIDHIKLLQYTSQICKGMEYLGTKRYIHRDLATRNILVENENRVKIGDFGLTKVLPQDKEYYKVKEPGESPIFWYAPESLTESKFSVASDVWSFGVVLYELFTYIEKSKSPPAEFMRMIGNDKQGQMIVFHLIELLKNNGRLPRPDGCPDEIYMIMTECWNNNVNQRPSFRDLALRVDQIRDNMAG
# Chain of Dual specificity mitogen-activated protein kinase kinase 5 (Homo sapiens) (Q13163 whole entry): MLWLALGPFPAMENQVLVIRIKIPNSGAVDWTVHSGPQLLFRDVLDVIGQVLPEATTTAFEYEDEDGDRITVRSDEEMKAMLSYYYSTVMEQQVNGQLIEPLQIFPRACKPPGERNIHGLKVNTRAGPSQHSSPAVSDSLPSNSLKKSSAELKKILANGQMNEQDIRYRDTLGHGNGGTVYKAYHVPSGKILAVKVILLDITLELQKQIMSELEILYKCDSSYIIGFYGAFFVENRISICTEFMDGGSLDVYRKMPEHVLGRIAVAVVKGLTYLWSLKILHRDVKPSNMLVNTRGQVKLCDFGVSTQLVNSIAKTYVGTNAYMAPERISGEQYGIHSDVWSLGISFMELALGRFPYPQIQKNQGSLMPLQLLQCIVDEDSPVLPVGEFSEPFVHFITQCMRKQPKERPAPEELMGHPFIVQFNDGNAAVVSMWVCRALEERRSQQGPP
structure (smiles),measurement,setting,value
CN(C)CC(=O)N1CCC[C@@H](n2nc(-c3ccc(Oc4ccccc4)cc3)c3c(N)ncnc32)C1,GI50,[1],940 nM
same,GI50,[2],310 nM
same,GI50,[3],650 nM
same,GI50,[4],2200 nM
same,GI50,[5],1800 nM
same,GI50,[6],3800 nM
same,GI50,[7],300 nM
same,GI50,[8],280 nM
same,GI50,[9],880 nM
same,GI50,[10],680 nM
same,GI50,[11],42 nM
same,GI50,[12],5500 nM
same,GI50,[13],1600 nM
same,GI50,[14],6400 nM
same,AUCinf,[15],1880 ng·h/mL
same,MRT inf,[16],2.75 h
same,Activity,MV4-11 [17],1.54 g
same,Activity,MV4-11 [18],0.94 g
same,Activity,MV4-11 [19],0.3 g
same,GI50 at 72 h,[20],4900 nM
same,Activity,[21],0.1%
same,Activity,[22],0.5%
same,Activity,[23],0.45%
same,Activity,[24],0%
same,pIC50,[25],6.38
same,pIC50,[26],6.25
same,Activity,[27],Active
same,Activity,MV4-11 [28],Active
same,inhibition,[29],Active
same,GI50,[30],16 nM
same,GI50,[31],4 nM
same,inhibition,[32],Active
same,inhibition,[33],Active
same,inhibition,[34],Active
same,inhibition,[35],Active
same,inhibition,[36],Active
